# Assay outcomes as filed in PubChem.
# Diaphorase inh = diaphorase inhibition or chemical oxidation counter-screen. AID 1217. diaphorase resazurin-to-resorufin fluorescence, NADH, 16 min; bacterial (C. kluyveri) enzyme, not human. hit rate 0.69% among 190,000. inhibition, % at 20 µM;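 active = primary screen inhibition at 20 µM above a set limit, cut at about 50% in these data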;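 note: plate controls were DMSO with full reaction for no effect and wells lacking NADH for full effect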
#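 Assay system – diaphorase enzyme from Clostridium kluyveri · Amount – diaphorase 0.14 U/mL (working solution) · Times – reaction incubation of 16 min at room temperature · Controls – No-NADH positive control and DMSO neutral control · Signal – resorufin fluorescence 544/590 nm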
# HKDC1 inhibitor = inhibitors of human hexokinase HKDC1. inhibition, % at 20 µM. hit rate 0.16% among 340,000. Q2TB90. AID 493160. recombinant HKDC1, G6PDH/diaphorase resazurin coupled fluorescence;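 active = inhibition above about 35% when tested at 20 µM, limit read from the data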;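 note: plate controls were DMSO wells with enzyme for no effect and DMSO wells lacking enzyme for full effect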
# Target sequence (Q2TB90 whole entry, looked up): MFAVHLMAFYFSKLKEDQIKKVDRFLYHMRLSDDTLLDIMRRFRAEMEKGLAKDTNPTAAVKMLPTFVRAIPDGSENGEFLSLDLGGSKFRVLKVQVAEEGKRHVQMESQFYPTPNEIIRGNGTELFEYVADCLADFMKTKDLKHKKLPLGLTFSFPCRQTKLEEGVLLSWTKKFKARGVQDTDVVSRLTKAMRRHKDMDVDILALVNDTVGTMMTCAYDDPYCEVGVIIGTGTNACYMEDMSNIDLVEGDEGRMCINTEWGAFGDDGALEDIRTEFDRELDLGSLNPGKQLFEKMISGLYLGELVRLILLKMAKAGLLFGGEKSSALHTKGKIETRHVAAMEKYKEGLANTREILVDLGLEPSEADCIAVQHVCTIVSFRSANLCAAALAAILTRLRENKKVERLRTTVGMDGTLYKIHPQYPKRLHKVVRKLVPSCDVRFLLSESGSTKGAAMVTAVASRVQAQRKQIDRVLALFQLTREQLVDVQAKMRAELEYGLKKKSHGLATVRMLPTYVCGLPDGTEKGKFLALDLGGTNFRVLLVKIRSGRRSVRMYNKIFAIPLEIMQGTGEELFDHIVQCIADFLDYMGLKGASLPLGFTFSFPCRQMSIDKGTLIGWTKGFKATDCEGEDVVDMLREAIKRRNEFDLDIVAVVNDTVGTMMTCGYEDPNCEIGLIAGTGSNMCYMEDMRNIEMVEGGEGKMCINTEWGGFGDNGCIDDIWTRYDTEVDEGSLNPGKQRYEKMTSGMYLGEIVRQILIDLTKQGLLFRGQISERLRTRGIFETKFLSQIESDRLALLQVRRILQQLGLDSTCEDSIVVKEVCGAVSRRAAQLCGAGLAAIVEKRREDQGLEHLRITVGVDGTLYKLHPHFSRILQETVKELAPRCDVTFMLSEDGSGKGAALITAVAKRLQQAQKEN
#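 Test system: HK5 enzyme. Quantity: 5 µg/mL HK5 final. Reagent: glucose and ATP substrates. Schedule: 90 min reaction incubation at room temperature, dark. Technique: resazurin-to-resorufin fluorescence via G6PDH and diaphorase coupling, 525/613 nm. Control set: DMSO wells with and without enzyme mix.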
# G6PDH counter = inhibits Leuconostoc G6PDH, flagging false hits in G6PDH-based assays; Purified L. mesenteroides G6PDH, diaphorase/resazurin coupled fluorescence, 45 min; inhibition, % at 5 µM; hit rate 0.12% among 200,000; AID 1020; in the data active = inhibition above about 50%
# PfG6PD inh = PfG6PD (Plasmodium falciparum) enzyme inhibition; PfGluPho enzyme, NADPH resazurin-diaphorase fluorescence; AID 504690; inhibition, % at 20 µM; hit rate 0.78% among 350,000;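 active = inhibition reaching at least a set limit at 20 µM in the primary screen, cut at about 59% in these data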;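 note: 0% = DMSO wells with substrate and 100% = DMSO wells lacking glucose-6-phosphate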
# The depositor's hits bear a star; x = no result shown. Compounds with a hit are over-represented: about 1.3% of the library has one in this group of screens.
SMILES,Diaphorase inh,HKDC1 inhibitor,G6PDH counter,PfG6PD inh
O=[N+]([O-])c1ccc(/C=N/N=C/c2ccc([N+](=O)[O-])o2)o1,35,27,46,60*
O=C(NNC(=O)c1cc(Cl)nc2ccccc12)c1ccccc1F,x,-6,x,-14
COc1ccccc1NS(=O)(=O)c1cc(NC(=O)C(C)(C)C)ccc1N1CCOCC1,x,-2,x,2
CCOc1ccccc1N1CCN(S(=O)(=O)c2cc(C)ccc2OC)CC1,x,9,19,14
CN1C(=O)/C(=C\C=C2/CCCN2C)N(C)C1=S,52*,0,6,-19
CCOc1c(Cl)cc(CNc2ccc(N3CCCC3)cc2)cc1OC,74*,17,12,50
O=C1c2cccc3c(N4CCCCC4)ccc(c23)C(=O)N1c1cccc(O)c1,60*,22,8,-1
C#CCOCCOCCOCCNc1nc(N2CCN(C(=O)CCCCCCCCCCNC(=O)[C@H]([C@@H](C)CC)n3cc(CCCCCN)nn3)CC2)nc(N2CCN(C(=O)CCCCCCCCCCNC(=O)[C@H](CO)n3cc(CCCCCN)nn3)CC2)n1,x,-3,x,61*
O=C(CNS(=O)(=O)c1ccc(Cl)c(C(F)(F)F)c1)NC1CCCCCC1,x,-2,x,-15
O=C(O)CSc1ncnc2nc[nH]c12,9,-2,7,-3
CC1=CC(C)(C)Nc2ccc(OS(=O)(=O)c3ccc(C)cc3)cc21,50*,-1,24,57
Oc1ccc(N=Cc2ccc(-c3cccs3)s2)cc1,31,15,26,72*
COc1ccc(NC(=S)Nc2ccc3nccnc3c2)cc1,65*,7,15,39
COc1cc(C(=O)OCC(=O)c2cc(C)n(C)c2C)cc(OC)c1OC,2,0,6,5
CCn1c(O)c(N=NC2=NC(=O)CS2)c2ccccc21,65*,-9,2,-26
COc1ccc(Br)cc1C(=O)Nc1ccc(C(=O)O)cc1,92*,-6,4,-1
CCN(CC)S(=O)(=O)c1cccc(-c2n[nH]c(=S)n2/N=C/c2ccc(OC(F)F)cc2)c1,53*,-3,-24,0
O=C(Nc1ccc(N2CCOCC2)c(Cl)c1)c1cc2ccccc2o1,14,2,5,126*
CCC(C)(C)n1nnnc1C(c1cc2cc(C)ccc2[nH]c1=O)N1CCCc2ccccc21 (configuration not stated),70*,14,6,39
COc1ccc2nc(SCC(=O)NCc3ccc(OC)c(OC)c3)[nH]c2c1,x,-3,x,7
O=C1CCCN1CC(O)CS(=O)(=O)Cc1ccccc1Cl (configuration not stated),x,-4,x,-7
Oc1ccc(/C=N/n2cc(-c3ccccc3)[nH]c2=S)cc1,53*,-1,-12,37
Cc1cccc(C(=O)NCCC(=O)NCc2ccccc2Cl)c1,x,6,x,7
Cn1cc(/C=C2\SC(=O)NC2=S)c2ccccc21,54*,-7,11,6
CN1CCN(Cc2c(C(=O)N/N=C/c3cccc(Br)c3)nnn2-c2nonc2N)CC1,x,-4,x,-2
SMILES,Diaphorase inh,HKDC1 inhibitor,G6PDH counter,PfG6PD inh
Cc1ccc(CSC2=NCCN2S(=O)(=O)c2ccccc2)cc1,20,7,7,21
N#Cc1ccccc1OCC(=O)NCC(c1ccc(F)cc1)N1CCOCC1 (configuration not stated),x,-8,x,2
O=c1c2sc3ccccc3c2[nH]c(=S)n1CCN1CCOCC1,56*,4,0,12
O=C(c1ccco1)N1CCN(C(=O)c2ccc(-c3ccc(Cl)cc3)o2)CC1,x,-3,x,3
Cc1cccc2cc(C(c3nnnn3CC3CCCO3)N3CCc4ccccc4C3)c(=O)[nH]c12 (configuration not stated),55*,22,22,8
COc1cc(OC)c2c(=O)cc(-c3ccccc3)oc2c1,55*,12,8,8
[O-]/[N+](=C/c1ccco1)c1ccccc1,x,-2,x,18
CCOCCCNC(=O)C1(O)c2ccccc2NC(=O)N1c1ccc(Cl)cc1 (configuration not stated),x,-3,x,-4
Cc1ccc2[nH]c(=O)c3cc(C(=O)N4CCN(C(=O)c5ccco5)CC4)sc3c2c1,60*,-1,-6,-10
CC(C)c1nc2sc3c(SCC(=O)NCc4ccco4)ncnc3c2c2c1CCC2,56*,15,16,8
Cc1cccc2c1N(CCCOc1ccccc1)C(=O)C2=O,13,19,10,1
CC(C)C[C@H]1CN=C(Nc2ccccc2)N1CC1CCCCCC1,x,21,x,-6
Cc1ccc(C)c(C(=O)Nc2ccncc2)c1,x,-3,x,-12
N#CCC(=O)Nc1ccc(C(=O)OCC(=O)c2ccc3c(c2)NC(=O)CO3)cc1,x,7,x,5
C=CCc1c(C)c(C#N)c2nc3ccccc3n2c1N1CCCCC1,x,3,x,-21
Cc1cc([N+](=O)[O-])nn1CC(=O)NNC(=S)Nc1ccc([N+](=O)[O-])cc1,62*,-16,10,1
N=C1/C(=C/c2ccc(-c3cccc(C(=O)O)c3)o2)C(=O)N=C2SC=C(c3ccccc3)N12,54*,20,2,-15
C=CCN(CC=C)Cc1cc(=O)n2c(-c3ccccc3)csc2n1,x,3,x,4
CCc1nnc(NC(=O)c2ccc3ccccc3n2)s1,-6,13,3,10
COc1ccc(C(=O)C2CCCN(C(=O)COc3ccc(C(C)=O)cc3)C2)cc1F (configuration not stated),70*,-3,14,6
COC(=O)c1sc(NC(=O)c2cccc([N+](=O)[O-])c2)c(C(N)=O)c1C,1,-9,-6,27
Cc1ccccc1-n1c(N)c(C(=O)Nc2ccc(F)cc2)sc1=S,4,-2,7,34
Cc1ccc(-c2noc(CCC(=O)Nc3cccc(C(=O)NC4CC4)c3)n2)cc1,x,x,x,-4
O=C(CCl)Nc1nc(-c2ccco2)c(-c2ccco2)s1,65*,25,15,20
CCO[C@@H]1OC(C(=O)Nc2ccccc2)=C[C@H](c2ccc(Br)cc2)[C@H]1CCCO,56*,3,12,16
SMILES,Diaphorase inh,HKDC1 inhibitor,G6PDH counter,PfG6PD inh
C#CCOCCOCCOCCNc1nc(N2CCN(C(=O)[C@H](CCCCN)n3cc([C@@H](N)C(C)CC)nn3)CC2)nc(N2CCN(C(=O)[C@H](Cc3cc4ccccc4[nH]3)n3cc([C@@H](N)CC(C)C)nn3)CC2)n1 (some centres not stated),-67,4,-10,60*
CCCCn1c(N)c(N(CC(C)C)C(=O)Cc2ccc(S(=O)(=O)N3CCOCC3)s2)c(=O)[nH]c1=O,x,-4,x,2
O=C(Nc1ccc(N2CCOCC2)cc1)c1ccc2nc(-c3ccco3)c(-c3ccco3)nc2c1,30,-3,-60,14
O=C1NCCCC2c3c(cc(Br)c(O)c3Br)OC12N1CCOCC1 (configuration not stated),19,1,6,9
COc1ccccc1-c1cc(C(=O)N2CCN(S(=O)(=O)c3ccc(C)cc3)CC2)[nH]n1,x,10,x,-4
O=C(/C=C/c1ccc([N+](=O)[O-])cc1)OCC(=O)N1CCCC1,x,-6,x,-6
c1ccc(-c2nnc(CSc3ccc4c(c3)OCCO4)o2)cc1,59*,18,4,3
